Results as given in ChEMBL document CHEMBL2417386, “Novel conjugated quinoline-indoles compromise Plasmodium falciparum mitochondrial function and show promising antimalarial activity” (J Med Chem, 2013).
One block for each compound: values may come before it.

Experiments:
Plasmodium falciparum [1] = assay: Antimalarial activity against Plasmodium falciparum 3D7 infected in RBC assessed as growth inhibition after 48 hrs by SYBR Green-I fluorescence assay; assay type: functional, organism-based; details: 3D7, 48 h
Outline: (§1)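 Parasite-infected red cells exposed to compound for 48 h; growth read by SYBR Green-I fluorescence; IC50 derived. Where a ± is given, it is the standard deviation of three individual experiments.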

[2] = Selectivity index, ratio of IC50 for HEK293 cells to IC50 for Plasmodium falciparum 3D7 after 72 hrs; assay type: toxicity, cell-based; details: human, read-out: Ratio IC50
Outline: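 Parasite (3D7) viability assay and HEK293 viability assay, each with a 72 h exposure. Index taken as the ratio of the IC50 values, HEK293 over 3D7.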

Plasmodium falciparum [3] = assay: Resistant index, ratio of IC50 for Plasmodium falciparum K1 to IC50 for Plasmodium falciparum 3D7; assay type: functional
Outline: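 Ratio of K1 to 3D7 IC50 values. Each IC50 comes from a 48 h drug exposure of the P. falciparum strain, with growth read by SYBR Green-I fluorescence. Where spread is given, it is the standard deviation of three individual experiments.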

Plasmodium falciparum [4] = assay: Antimalarial activity against Plasmodium falciparum K1 infected in RBC assessed as growth inhibition after 48 hrs by SYBR Green-I fluorescence assay; assay type: functional, organism-based; details: K1, 48 h; outline: as §1
[5] = Inhibition of beta-hematin formation after 24 hrs by spectrophotometric analysis in presence of nonidet P40; assay type: functional
Plasmodium falciparum [6] = assay: Antimalarial activity against mid to late trophozoite stage of Plasmodium falciparum 3D7 infected in RBC assessed as abnormal mitochondria at 20 uM after 0.5 hrs by MitoTracker Red CMXRos-based fluorescence microscopic analysis relative to untreated control; assay type: functional
Plasmodium falciparum [7] = assay: Antimalarial activity against mid to late trophozoite stage of Plasmodium falciparum 3D7 infected in RBC assessed as abnormal mitochondria at 0.005 uM after 0.5 hrs by MitoTracker Red CMXRos-based fluorescence microscopic analysis relative to untreated control; assay type: functional
Plasmodium falciparum [8] = assay: Antimalarial activity against mid to late trophozoite stage of Plasmodium falciparum 3D7 infected in RBC assessed as nonviable parasite at 200 uM after 0.5 hrs by SYTO 61 staining-based flow cytometric analysis relative to untreated control; assay type: functional
Plasmodium falciparum [9] = assay: Antimalarial activity against mid to late trophozoite stage of Plasmodium falciparum 3D7 infected in RBC assessed as nonviable parasite at 0.005 uM after 0.5 hrs by SYTO 61 staining-based flow cytometric analysis relative to untreated control; assay type: functional
Plasmodium falciparum [10] = assay: Antimalarial activity against mid to late trophozoite stage of Plasmodium falciparum 3D7 infected in RBC assessed as abnormal mitochondria at 40 uM after 0.5 hrs by MitoTracker Red CMXRos-based fluorescence microscopic analysis relative to untreated control; assay type: functional
Plasmodium falciparum [11] = assay: Antimalarial activity against mid to late trophozoite stage of Plasmodium falciparum 3D7 infected in RBC assessed as abnormal mitochondria at 200 uM after 0.5 hrs by MitoTracker Red CMXRos-based fluorescence microscopic analysis relative to untreated control; assay type: functional
Plasmodium falciparum [12] = assay: Gametocytocidal activity against synchronous stage 4 to 5 of transgenic Plasmodium falciparum NF54 gametocyte harboring pfs16 promoter assessed as inhibition of parasite viability at 60 uM after 72 hrs by MitoTracker Red CMXRos-based assay relative to control; assay type: functional; details: NF54, 72 h
Plasmodium falciparum [13] = assay: Antimalarial activity against mid to late trophozoite stage of Plasmodium falciparum 3D7 infected in RBC assessed as abnormal mitochondria at 1000 uM after 0.5 hrs by MitoTracker Red CMXRos-based fluorescence microscopic analysis relative to untreated control; assay type: functional
Plasmodium falciparum [14] = assay: Antimalarial activity against mid to late trophozoite stage of Plasmodium falciparum 3D7 infected in RBC assessed as nonviable parasite at 1000 uM after 0.5 hrs by SYTO 61 staining-based flow cytometric analysis relative to untreated control; assay type: functional
Plasmodium falciparum [15] = assay: Antimalarial activity against mid to late trophozoite stage of Plasmodium falciparum 3D7 infected in RBC assessed as nonviable parasite at 40 uM after 0.5 hrs by SYTO 61 staining-based flow cytometric analysis relative to untreated control; assay type: functional
Plasmodium falciparum [16] = assay: Antimalarial activity against mid to late trophozoite stage of Plasmodium falciparum 3D7 infected in RBC assessed as nonviable parasite at 1.7 uM after 0.5 hrs by SYTO 61 staining-based flow cytometric analysis relative to untreated control; assay type: functional
Plasmodium falciparum [17] = assay: Antimalarial activity against mid to late trophozoite stage of Plasmodium falciparum 3D7 infected in RBC assessed as abnormal mitochondria at 1.7 uM after 0.5 hrs by MitoTracker Red CMXRos-based fluorescence microscopic analysis relative to untreated control; assay type: functional
Plasmodium falciparum [18] = assay: Antimalarial activity against trophozoite stage of Plasmodium falciparum 3D7 infected in RBC assessed as growth inhibition after 5 hrs by SYBR Green-I fluorescence assay; assay type: functional, organism-based; details: 3D7, 5 h
Outline: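 Trophozoite-stage parasites pulsed with compound for 5 h. Drug then washed out and parasites cultured a further 43 h before survival was assessed.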

Plasmodium falciparum [19] = assay: Antimalarial activity against mid to late trophozoite stage of Plasmodium falciparum 3D7 infected in RBC assessed as abnormal mitochondria at 5 uM after 0.5 hrs by MitoTracker Red CMXRos-based fluorescence microscopic analysis relative to untreated control; assay type: functional
Plasmodium falciparum [20] = assay: Antimalarial activity against mid to late trophozoite stage of Plasmodium falciparum 3D7 infected in RBC assessed as abnormal mitochondria at 0.56 uM after 0.5 hrs by MitoTracker Red CMXRos-based fluorescence microscopic analysis relative to untreated control; assay type: functional
Plasmodium falciparum [21] = assay: Ratio of IC50 for trophozoite stage of Plasmodium falciparum 3D7 infected in RBC after 5 hrs to IC50 for Plasmodium falciparum 3D7 infected in RBC after 48 hrs; assay type: functional
Plasmodium falciparum [22] = assay: Gametocytocidal activity against synchronous stage 4 to 5 of transgenic Plasmodium falciparum NF54 gametocyte harboring pfs16 promoter assessed as parasite viability after 72 hrs by MitoTracker Red CMXRos-based assay; assay type: functional, organism-based; details: NF54, 72 h
Plasmodium falciparum [23] = assay: Ratio of IC50 for trophozoite stage of Plasmodium falciparum 3D7 infected in RBC after 5 hrs in presence of 0.2 uM ALLN to IC50 for trophozoite stage of Plasmodium falciparum 3D7 infected in RBC after 5 hrs in absence of ALLN; assay type: functional
Outline: (§2)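 Trophozoite-stage parasites pulsed 5 h with compound, with or without ALLN (0.2 or 5 μM). Drug and ALLN then removed; culture continued a further 43 h before survival was assessed. Antagonism expressed as the ratio of IC50 with ALLN to IC50 without ALLN.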

Plasmodium falciparum [24] = assay: Antimalarial activity against mid to late trophozoite stage of Plasmodium falciparum 3D7 infected in RBC assessed as nonviable parasite at 5 uM after 0.5 hrs by SYTO 61 staining-based flow cytometric analysis relative to untreated control; assay type: functional
Plasmodium falciparum [25] = assay: Gametocytocidal activity against synchronous stage 1 to 3 of transgenic Plasmodium falciparum NF54 gametocyte harboring pfs16 promoter assessed as parasite viability after 72 hrs by luciferase reporter gene assay; assay type: functional, organism-based; details: NF54, 72 h
Plasmodium falciparum [26] = assay: Ratio of IC50 for trophozoite stage of Plasmodium falciparum 3D7 infected in RBC after 5 hrs in presence of 5 uM ALLN to IC50 for trophozoite stage of Plasmodium falciparum 3D7 infected in RBC after 5 hrs in absence of ALLN; assay type: functional; outline: as §2
Plasmodium falciparum [27] = assay: Antimalarial activity against mid to late trophozoite stage of Plasmodium falciparum 3D7 infected in RBC assessed as abnormal mitochondria at 15 uM after 0.5 hrs by MitoTracker Red CMXRos-based fluorescence microscopic analysis relative to untreated control; assay type: functional
Plasmodium falciparum [28] = assay: Antimalarial activity against mid to late trophozoite stage of Plasmodium falciparum 3D7 infected in RBC assessed as nonviable parasite at 15 uM after 0.5 hrs by SYTO 61 staining-based flow cytometric analysis relative to untreated control; assay type: functional
Plasmodium falciparum [29] = assay: Antimalarial activity against mid to late trophozoite stage of Plasmodium falciparum 3D7 infected in RBC assessed as nonviable parasite at 0.56 uM after 0.5 hrs by SYTO 61 staining-based flow cytometric analysis relative to untreated control; assay type: functional

SMILES: C[n+]1c(/C=C/c2c[nH]c3cc(F)ccc23)cc(N)c2ccccc21.[I-]
- IC50 (Plasmodium falciparum [1]): 290 nM
- selectivity ratio at 72 h [2]: 4
- Ratio IC50 (Plasmodium falciparum [3]): 0.3
- IC50 (Plasmodium falciparum [4]): 140 nM

SMILES: CNc1cc(/C=C/c2c(C)[nH]c3ccccc23)[n+](C)c2ccccc12
- IC50 (Plasmodium falciparum [1]): 1400 nM
- selectivity ratio at 72 h [2]: 16
- IC50 (Plasmodium falciparum [4]): 1600 nM

- IC50 [5]: 300000 nM
SMILES: C[n+]1c(/C=C/c2c[nH]c3ccccc23)cc(N)c2ccc(Cl)cc21
- IC50 (Plasmodium falciparum [1]): 400 nM
- selectivity ratio at 72 h [2]: 2
- IC50 (Plasmodium falciparum [4]): 190 nM

SMILES: N#CC(C#N)=NNc1cccc(Cl)c1 [CARBONYL CYANIDE M-CHLOROPHENYLHYDRAZONE]
- Activity (Plasmodium falciparum [6]): 74%

SMILES: CCN(CC)CCCC(C)Nc1ccnc2cc(Cl)ccc12 (centres undefined) [CHLOROQUINE]
- Activity (Plasmodium falciparum [7]): 12%
- Activity (Plasmodium falciparum [8]): 36%
- IC50 [5]: 30000 nM
- Activity (Plasmodium falciparum [9]): 84%
- Activity (Plasmodium falciparum [10]): 0%
- Activity (Plasmodium falciparum [11]): 5%
- inhibition at 60 µM (Plasmodium falciparum [12]): 100%
- Activity (Plasmodium falciparum [13]): 8%
- Activity (Plasmodium falciparum [14]): 85%
- Activity (Plasmodium falciparum [15]): 23%

SMILES: C[n+]1c(/C=C/c2c[nH]c3ncccc23)cc(N)c2ccccc21.[I-]
- IC50 (Plasmodium falciparum [1]): 400 nM
- selectivity ratio at 72 h [2]: 4
- Ratio IC50 (Plasmodium falciparum [3]): 0.3
- IC50 (Plasmodium falciparum [4]): 250 nM

SMILES: Nc1cc(/C=C/c2n[nH]c3ccccc23)nc2ccccc12
- IC50 (Plasmodium falciparum [1]): 140 nM
- selectivity ratio at 72 h [2]: 164
- Ratio IC50 (Plasmodium falciparum [3]): 2
- IC50 (Plasmodium falciparum [4]): 400 nM

SMILES: Cc1[nH]c2ccccc2c1/C=C/c1cc(N)c2ccccc2[n+]1C.[I-]
- Activity (Plasmodium falciparum [16]): 42%
- IC50 (Plasmodium falciparum [1]): 170 nM
- selectivity ratio at 72 h [2]: 18
- IC50 [5]: 220000 nM
- Activity (Plasmodium falciparum [17]): 86%
- IC50 (Plasmodium falciparum [18]): 730 nM
- Activity (Plasmodium falciparum [19]): 97%
- Activity (Plasmodium falciparum [20]): 43%
- Ratio IC50 (Plasmodium falciparum [21]): 4.3
- IC50 (Plasmodium falciparum [22]): 1900 nM
- Ratio IC50 (Plasmodium falciparum [23]): 1
- Activity (Plasmodium falciparum [24]): 66%
- IC50 (Plasmodium falciparum [25]): 350 nM
- Ratio IC50 (Plasmodium falciparum [26]): 1.7
- Activity (Plasmodium falciparum [27]): 99%
- Activity (Plasmodium falciparum [28]): 86%
- Activity (Plasmodium falciparum [29]): 18%
- Ratio IC50 (Plasmodium falciparum [3]): 1.3
- IC50 (Plasmodium falciparum [4]): 230 nM
